Results published in ChEMBL document CHEMBL1800057, “Discovery of dual inducible/neuronal nitric oxide synthase (iNOS/nNOS) inhibitor development candidate 4-((2-cyclobutyl-1H-imidazo[4,5-b]pyrazin-1-yl)methyl)-7,8-difluoroquinolin-2(1H)-one (KD7332) part 2: identification of a novel, potent, and selective series of benzimidazole-quinolinone …” (J Med Chem, 2010).

Legend:
[1] = molecular target: Nitric oxide synthase, inducible (Homo sapiens, UniProt P35228); test: Inhibition of human iNOS expressed in HEK293 cells assessed as inhibition of nitric oxide production after 18 hrs using 2,3-diaminonaphthalene by fluorescence assay; type: cell-based
Sequence of Nitric oxide synthase, inducible (P35228 whole entry): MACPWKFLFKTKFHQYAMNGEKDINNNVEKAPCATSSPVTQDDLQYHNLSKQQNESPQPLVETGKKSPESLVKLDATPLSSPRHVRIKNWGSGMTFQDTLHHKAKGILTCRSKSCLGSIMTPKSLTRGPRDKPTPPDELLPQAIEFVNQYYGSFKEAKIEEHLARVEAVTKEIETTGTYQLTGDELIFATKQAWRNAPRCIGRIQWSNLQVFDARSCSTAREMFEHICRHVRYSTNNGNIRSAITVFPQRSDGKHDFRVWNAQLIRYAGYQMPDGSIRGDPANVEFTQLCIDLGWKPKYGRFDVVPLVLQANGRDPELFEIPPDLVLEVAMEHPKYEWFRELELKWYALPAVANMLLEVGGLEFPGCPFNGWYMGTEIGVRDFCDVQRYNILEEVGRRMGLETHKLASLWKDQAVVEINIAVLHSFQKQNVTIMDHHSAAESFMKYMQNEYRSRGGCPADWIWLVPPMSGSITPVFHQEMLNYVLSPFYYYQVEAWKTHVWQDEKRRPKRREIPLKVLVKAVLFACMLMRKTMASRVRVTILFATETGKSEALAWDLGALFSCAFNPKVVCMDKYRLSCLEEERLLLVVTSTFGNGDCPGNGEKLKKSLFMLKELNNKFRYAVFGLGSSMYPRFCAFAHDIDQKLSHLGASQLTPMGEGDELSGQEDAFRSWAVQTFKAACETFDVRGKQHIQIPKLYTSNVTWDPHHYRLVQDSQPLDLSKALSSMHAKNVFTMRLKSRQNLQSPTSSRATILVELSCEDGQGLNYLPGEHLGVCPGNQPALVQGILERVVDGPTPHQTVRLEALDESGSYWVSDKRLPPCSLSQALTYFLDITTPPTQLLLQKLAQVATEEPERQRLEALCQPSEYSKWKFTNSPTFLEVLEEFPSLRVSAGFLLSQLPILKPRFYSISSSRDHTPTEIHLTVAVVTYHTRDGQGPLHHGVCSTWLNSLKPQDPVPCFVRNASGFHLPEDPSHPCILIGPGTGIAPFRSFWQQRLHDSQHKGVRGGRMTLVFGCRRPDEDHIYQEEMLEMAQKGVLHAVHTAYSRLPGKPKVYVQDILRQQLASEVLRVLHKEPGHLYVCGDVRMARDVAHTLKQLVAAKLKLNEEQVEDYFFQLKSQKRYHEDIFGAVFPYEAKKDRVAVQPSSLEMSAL
How it was run: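 HEK293 cells grown to ~70% confluence in DMEM/10% FBS with pen/strep, transiently transfected with 10 μg human or murine iNOS plasmid plus Fugene 6 for 4 h at 37 °C, 10% CO2. Cells replated at 5e5 cells/mL and dosed with compound at once; 1400W (100 μM final) as positive control. After 18 h, DAN (10 μg/mL final) in HCl (0.1 N final) added for 20 min at room temperature. Fluorescence read after NaOH (0.12 N final).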

Nitric oxide synthase 3 = molecular target: T1, Nitric oxide synthase 3 (Homo sapiens, UniProt P29474); test: Inhibition of human eNOS expressed in HEK293 cells assessed as inhibition A23187 induced nitric oxide production incubated for 24 hrs measured after 18 hrs of […] challenge using 2,3-diaminonaphthalene by fluorescence assay; type: cell-based
T1 sequence (P29474 whole entry): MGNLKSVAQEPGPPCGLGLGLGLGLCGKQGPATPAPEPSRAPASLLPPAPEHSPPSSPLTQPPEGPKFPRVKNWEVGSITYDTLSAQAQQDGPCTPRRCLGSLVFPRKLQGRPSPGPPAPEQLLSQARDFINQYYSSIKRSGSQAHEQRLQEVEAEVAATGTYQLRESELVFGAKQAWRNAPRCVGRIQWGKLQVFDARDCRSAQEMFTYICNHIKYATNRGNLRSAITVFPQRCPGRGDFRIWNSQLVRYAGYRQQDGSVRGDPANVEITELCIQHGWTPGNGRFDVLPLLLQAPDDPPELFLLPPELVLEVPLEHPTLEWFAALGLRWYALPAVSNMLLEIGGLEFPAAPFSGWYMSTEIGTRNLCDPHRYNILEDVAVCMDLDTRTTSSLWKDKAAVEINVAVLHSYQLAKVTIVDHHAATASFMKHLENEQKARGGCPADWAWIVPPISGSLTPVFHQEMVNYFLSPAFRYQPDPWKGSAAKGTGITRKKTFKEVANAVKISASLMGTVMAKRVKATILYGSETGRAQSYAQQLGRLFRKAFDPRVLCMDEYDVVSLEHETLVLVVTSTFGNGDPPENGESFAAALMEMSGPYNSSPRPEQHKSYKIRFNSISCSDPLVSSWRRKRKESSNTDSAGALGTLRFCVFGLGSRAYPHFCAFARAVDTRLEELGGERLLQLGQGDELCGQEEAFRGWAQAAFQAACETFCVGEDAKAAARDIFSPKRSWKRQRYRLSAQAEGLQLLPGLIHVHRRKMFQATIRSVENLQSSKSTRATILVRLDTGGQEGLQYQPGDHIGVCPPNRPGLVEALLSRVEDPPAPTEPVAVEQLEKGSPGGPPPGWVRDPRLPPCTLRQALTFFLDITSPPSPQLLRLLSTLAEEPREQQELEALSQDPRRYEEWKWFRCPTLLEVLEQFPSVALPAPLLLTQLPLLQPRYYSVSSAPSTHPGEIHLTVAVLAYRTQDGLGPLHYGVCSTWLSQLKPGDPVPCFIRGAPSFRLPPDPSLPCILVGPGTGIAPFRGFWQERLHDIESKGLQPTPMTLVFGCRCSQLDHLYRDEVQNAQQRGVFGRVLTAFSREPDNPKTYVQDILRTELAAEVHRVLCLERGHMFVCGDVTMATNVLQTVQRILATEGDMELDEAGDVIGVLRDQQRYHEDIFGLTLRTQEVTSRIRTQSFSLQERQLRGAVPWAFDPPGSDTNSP
How it was run: (§1)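 HEK293 cells transfected for 4 h at 37 °C with human nNOS (10 μg) or human eNOS (15 μg) plasmid (Fugene 6, 3:1). Cells replated at 5e5 cells/mL and dosed with compound at once; SEITU (100 μM final) as positive control. After 24 h, cells activated with A23187 (83 nM final) for eNOS or ionomycin (30 μM final) for nNOS. NO read 18 h later as nitrite-DAN fluorescence.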

Nitric oxide synthase 1 = Nitric oxide synthase 1 (Homo sapiens, UniProt P29475); test: Inhibition of human nNOS expressed in HEK293 cells assessed as inhibition ionomycin induced nitric oxide production incubated for 24 hrs measured after 18 hrs of ionomycin challenge using 2,3-diaminonaphthalene by fluorescence assay; type: cell-based; how it was run: as §1
Sequence of Nitric oxide synthase 1 (P29475 whole entry): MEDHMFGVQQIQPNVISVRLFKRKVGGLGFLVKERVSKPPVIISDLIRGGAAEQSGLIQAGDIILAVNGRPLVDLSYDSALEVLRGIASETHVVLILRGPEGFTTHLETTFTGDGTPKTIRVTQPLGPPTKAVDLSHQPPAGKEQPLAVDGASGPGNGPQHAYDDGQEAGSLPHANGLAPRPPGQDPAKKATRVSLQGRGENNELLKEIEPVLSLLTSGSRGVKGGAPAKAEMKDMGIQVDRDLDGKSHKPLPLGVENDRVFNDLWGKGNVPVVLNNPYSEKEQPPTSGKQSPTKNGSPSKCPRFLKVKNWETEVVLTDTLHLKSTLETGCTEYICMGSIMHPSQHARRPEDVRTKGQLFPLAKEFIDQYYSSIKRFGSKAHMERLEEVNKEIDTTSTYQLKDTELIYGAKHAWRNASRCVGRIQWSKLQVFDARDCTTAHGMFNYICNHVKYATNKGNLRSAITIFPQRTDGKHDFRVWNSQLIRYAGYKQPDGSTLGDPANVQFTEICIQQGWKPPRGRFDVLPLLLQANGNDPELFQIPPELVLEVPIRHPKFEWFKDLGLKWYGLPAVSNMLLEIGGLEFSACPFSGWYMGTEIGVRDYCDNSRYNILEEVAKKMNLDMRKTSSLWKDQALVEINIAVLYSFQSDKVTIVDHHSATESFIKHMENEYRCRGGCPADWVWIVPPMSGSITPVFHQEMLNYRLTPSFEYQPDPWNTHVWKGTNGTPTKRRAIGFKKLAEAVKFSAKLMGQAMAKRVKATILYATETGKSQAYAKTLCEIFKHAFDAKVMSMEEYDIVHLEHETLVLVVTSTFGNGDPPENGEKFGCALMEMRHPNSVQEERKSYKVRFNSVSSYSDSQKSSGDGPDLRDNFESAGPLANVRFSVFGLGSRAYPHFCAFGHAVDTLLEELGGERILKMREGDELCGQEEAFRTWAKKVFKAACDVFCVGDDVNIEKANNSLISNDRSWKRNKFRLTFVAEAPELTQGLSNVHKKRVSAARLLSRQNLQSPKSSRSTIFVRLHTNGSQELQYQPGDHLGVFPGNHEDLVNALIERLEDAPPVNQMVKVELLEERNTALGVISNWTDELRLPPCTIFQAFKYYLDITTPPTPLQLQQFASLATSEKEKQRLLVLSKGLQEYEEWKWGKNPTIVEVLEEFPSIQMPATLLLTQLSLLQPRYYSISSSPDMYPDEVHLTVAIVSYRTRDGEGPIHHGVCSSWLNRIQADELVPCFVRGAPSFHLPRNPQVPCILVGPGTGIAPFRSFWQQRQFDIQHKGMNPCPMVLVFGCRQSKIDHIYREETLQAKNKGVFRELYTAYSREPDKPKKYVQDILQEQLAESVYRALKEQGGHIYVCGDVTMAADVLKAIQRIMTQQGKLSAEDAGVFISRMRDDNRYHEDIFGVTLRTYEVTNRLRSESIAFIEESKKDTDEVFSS

Homo sapiens [2] = organism: Homo sapiens; test: Ratio of IC50 for human nNOS to EC50 for human iNOS
Homo sapiens [3] = organism: Homo sapiens; test: Ratio of IC50 for human eNOS to EC50 for human iNOS
Liver = test: Half life in mouse liver microsomes assessed as formation of oxidation product and glucuronide conjugate; type: ADME, Microsome
How it was run: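 Mouse liver microsomes run under combined phase I oxidation and phase II glucuronide conjugation; half-life reported in minutes.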

[4] = molecular target: T2, Nitric oxide synthase 3 (Homo sapiens) (UniProt P29474); test: Inhibition of human eNOS expressed in HEK293 cells assessed as inhibition A23187 induced nitric oxide production at 100 uM incubated for 24 hrs measured after 18 hrs of […] challenge using 2,3-diaminonaphthalene by fluorescence assay; type: cell-based
T2 sequence (whole entry): T1 sequence (P29474 whole entry)

EC50 [1] | EC50 (Nitric oxide synthase 3) | EC50 (Nitric oxide synthase 1) | Ratio EC50 (Homo sapiens [2]) | Ratio EC50 (Homo sapiens [3]) | t1/2 (Liver) | inhibition [4] | SMILES
3700 nM | 15000 nM | 4300 nM | 1.2 | 4.1 | > 2 h | – | Cc1ncsc1-c1nc2ccccc2n1Cc1cc(=O)[nH]c2c(F)cccc12
120 nM | 9200 nM | 1100 nM | 9.2 | 77 | > 2 h | – | O=c1cc(Cn2c(C3CC(F)(F)C3)nc3nccnc32)c2ccc(F)c(F)c2[nH]1
1360 nM | > 100000 nM | 650 nM | 0.5 | > 74 | > 2 h | < 50% | CC(C)CCc1nc2ccccc2n1Cc1cc(=O)[nH]c2c(F)c(F)ccc12
750 nM | > 100000 nM | 770 nM | 1 | > 133 | > 2 h | < 50% | O=c1cc(Cn2c(C3CCCC3)nc3ccccc32)c2ccc(F)c(F)c2[nH]1
460 nM | > 100000 nM | 730 nM | 1.6 | > 220 | – | < 50% | O=c1cc(Cn2c(C3CCC3)nc3ccncc32)c2ccc(F)c(F)c2[nH]1
150 nM | > 100000 nM | 2000 nM | 13 | > 670 | 1.43 h | < 50% | O=c1cc(Cn2c(C3CCC3)nc3c(C(F)(F)F)ccnc32)c2ccc(F)c(F)c2[nH]1
– | – | – | > 50 | > 500 | – | – | Cc1ncsc1C(=O)N(Cc1cc(=O)[nH]c2c(F)cccc12)c1ccccc1
590 nM | 8800 nM | 520 nM | 0.9 | 15 | > 2 h | – | O=c1cc(Cn2c(C3CCC3)nc3ncccc32)c2ccc(F)c(F)c2[nH]1
600 nM | 3900 nM | 950 nM | 1.6 | 6.5 | > 2 h | – | O=c1cc(Cn2c(CC3CC3)nc3ccccc32)c2ccc(F)c(F)c2[nH]1
– | – | – | 3.4 | 440 | – | – | CC(C)Cc1nc2nccnc2n1Cc1cc(=O)[nH]c2c(F)c(F)ccc12
270 nM | > 100000 nM | 1600 nM | – | > 800 | 1.53 h | < 50% | Cc1ccnc2c1nc(C1CCC1)n2Cc1cc(=O)[nH]c2c(F)c(F)ccc12
– | – | – | 14 | > 460 | – | – | O=c1cc(Cn2c(C3CC(F)(F)C3)nc3nccnc32)c2cccc(F)c2[nH]1
280 nM | > 100000 nM | 1000 nM | 3.6 | > 360 | > 2 h | – | O=c1cc(Cn2c(C3CCCC3)nc3nccnc32)c2ccc(F)c(F)c2[nH]1
850 nM | 13000 nM | 610 nM | 0.7 | 15 | > 2 h | – | CC(C)c1nc2nccnc2n1Cc1cc(=O)[nH]c2c(F)c(F)ccc12
8900 nM | > 100000 nM | 5000 nM | 0.6 | > 11 | > 2 h | < 50% | O=c1cc(Cn2c(C3CCCCC3)nc3ccccc32)c2ccc(F)c(F)c2[nH]1
540 nM | 2900 nM | 650 nM | 1.2 | 5.4 | 0.467 h | – | O=c1cc(Cn2c(CC3CCC3)nc3ccccc32)c2ccc(F)c(F)c2[nH]1
290 nM | > 100000 nM | 6800 nM | 23 | > 350 | > 2 h | – | CC(C)Cc1nc2nccnc2n1Cc1cc(=O)[nH]c2c(F)cccc12
180 nM | > 100000 nM | 1300 nM | 7.2 | > 560 | 0.833 h | < 50% | O=c1cc(Cn2c(C3CCC3)nc3cccnc32)c2ccc(F)c(F)c2[nH]1
2200 nM | 4200 nM | 2900 nM | 1.3 | 1.9 | 1.07 h | – | O=c1cc(Cn2c(-c3ccncc3)nc3ccccc32)c2ccc(F)c(F)c2[nH]1
340 nM | 1300 nM | 990 nM | 2.9 | 3.8 | > 2 h | – | Cc1cnccc1-c1nc2ccccc2n1Cc1cc(=O)[nH]c2c(F)c(F)ccc12
1600 nM | 6800 nM | 1400 nM | 0.9 | 4.3 | > 2 h | – | O=c1cc(Cn2c(C3CC3)nc3ccccc32)c2ccc(F)c(F)c2[nH]1
18000 nM | 21000 nM | 24000 nM | 1.3 | 1.2 | > 2 h | – | O=c1cc(Cn2c(C3CCC3)nc3cnccc32)c2ccc(F)c(F)c2[nH]1
730 nM | 1300 nM | 690 nM | 0.9 | 1.8 | > 2 h | – | CCCc1nc2ccccc2n1Cc1cc(=O)[nH]c2c(F)c(F)ccc12
